Experimental data published in ChEMBL document CHEMBL1128459, “Characterization of potent and selective antagonists at postsynaptic 5-HT1A receptors in a series of N4-substituted arylpiperazines” (J Med Chem, 1995).

Assays:
[1] = target: 5-hydroxytryptamine receptor 1B (Rattus norvegicus, UniProt P28564); experiment: Binding affinity at 5-hydroxytryptamine 1B receptor
How it was run: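 Rat frontal cortex membranes (1/40 wt/vol) were homogenized in 50 mM Tris pH 7.7 with pargyline, 4 mM CaCl2 and 0.1% ascorbic acid, then preincubated for 30 min at 37 °C. Labelled with 2.0 nM [3H]-5-HT, with 100 nM 8-OH-DPAT and 100 nM mesulergine masking 5-HT1A/5-HT2A sites; 5-CT defined nonspecific binding.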

[2] = tested on: Rattus norvegicus; experiment: Compound after subcutaneous administration was evaluated for antagonist activity against hypothermia induced by 8-hydroxy -DPAT in rat; type: functional; conditions: sc, read-out: ID50 (the source's name)
How it was run: (§1)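 Male Wistar rats (200-220 g) had rectal temperature taken, then received the test drug sc in distilled water (1.0 mL/kg). After 30 min they got 8-OH-DPAT 0.16 mg/kg sc, and temperature was remeasured 30 min later. Change from basal was scored.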

[3] = tested on: Rattus norvegicus; experiment: Minimum effective agonist dose administered subcutaneously; type: functional; conditions: sc, read-out: MED
How it was run: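 Male Wistar rats (200-220 g) were given the test drug alone sc in water (1.0 mL/kg), with vehicle reinjected at 30 min. Rectal temperature change from basal was measured 60 min after the first injection. MED for hypothermia was set against vehicle by ANOVA with Dunnett's test, P < 0.05.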

[4] = tested on: Rattus norvegicus; experiment: Minimum effective antagonist dose administered subcutaneously; type: functional; conditions: sc, read-out: MED; how it was run: as §1
[5] = species: Rattus norvegicus; experiment: Maximum agonist effect (% effect) expressed relative to 8-hydroxy-DPAT (100%); type: functional
How it was run: (§2)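 In the rat rectal-temperature model (sc dosing, 8-OH-DPAT 0.16 mg/kg sc for antagonism), the maximal percentage of induced hypothermia (agonist) and of block of 8-OH-DPAT hypothermia (antagonist) was recorded. Each value is given with the dose at which it was reached.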

[6] = species: Rattus norvegicus; experiment: Maximum antagonist effect (% effect) expressed relative to 8-hydroxy-DPAT (100%); type: functional; how it was run: as §2
[7] = Ratio of MED (agonist) to that of MED (antagonist) values.; type: functional
How it was run: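 The MED for inducing hypothermia alone was divided by the MED for blocking 8-OH-DPAT (0.16 mg/kg sc) hypothermia. Both MEDs came from sc dosing in male Wistar rats and were tested against vehicle by ANOVA with Dunnett's test, P < 0.05.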

[8] = target: Serotonin 1a (5-HT1a) receptor/Adrenergic receptor alpha-1 (Rattus norvegicus) (UniProt P15823+P23944+P43140+P19327); experiment: Ki ratio measured as the Ki values of alpha-1 adrenergic receptor to that of 5-hydroxytryptamine 1A receptor; type: protein assay
[9] = target: T1, Adrenergic receptor alpha-1 (Rattus norvegicus, UniProt P15823+P23944+P43140); experiment: In vitro binding affinity towards Alpha-1 adrenergic receptor in rat cortex was determined using [3H]prazosin as radioligand
T1 sequence (P15823 whole entry): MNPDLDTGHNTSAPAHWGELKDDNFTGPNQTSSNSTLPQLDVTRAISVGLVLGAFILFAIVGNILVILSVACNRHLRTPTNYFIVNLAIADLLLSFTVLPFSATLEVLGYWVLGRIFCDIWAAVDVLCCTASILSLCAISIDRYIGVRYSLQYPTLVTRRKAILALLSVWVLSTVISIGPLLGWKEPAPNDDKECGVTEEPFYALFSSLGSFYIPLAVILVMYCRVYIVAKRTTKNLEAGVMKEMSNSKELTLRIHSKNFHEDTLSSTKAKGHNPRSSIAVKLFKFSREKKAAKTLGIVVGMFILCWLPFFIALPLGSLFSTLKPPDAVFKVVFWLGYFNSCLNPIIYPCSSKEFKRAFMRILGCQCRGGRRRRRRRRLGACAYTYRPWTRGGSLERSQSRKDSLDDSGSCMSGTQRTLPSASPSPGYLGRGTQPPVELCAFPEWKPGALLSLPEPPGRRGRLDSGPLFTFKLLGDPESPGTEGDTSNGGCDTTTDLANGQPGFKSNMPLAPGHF
T1 sequence (P23944 whole entry): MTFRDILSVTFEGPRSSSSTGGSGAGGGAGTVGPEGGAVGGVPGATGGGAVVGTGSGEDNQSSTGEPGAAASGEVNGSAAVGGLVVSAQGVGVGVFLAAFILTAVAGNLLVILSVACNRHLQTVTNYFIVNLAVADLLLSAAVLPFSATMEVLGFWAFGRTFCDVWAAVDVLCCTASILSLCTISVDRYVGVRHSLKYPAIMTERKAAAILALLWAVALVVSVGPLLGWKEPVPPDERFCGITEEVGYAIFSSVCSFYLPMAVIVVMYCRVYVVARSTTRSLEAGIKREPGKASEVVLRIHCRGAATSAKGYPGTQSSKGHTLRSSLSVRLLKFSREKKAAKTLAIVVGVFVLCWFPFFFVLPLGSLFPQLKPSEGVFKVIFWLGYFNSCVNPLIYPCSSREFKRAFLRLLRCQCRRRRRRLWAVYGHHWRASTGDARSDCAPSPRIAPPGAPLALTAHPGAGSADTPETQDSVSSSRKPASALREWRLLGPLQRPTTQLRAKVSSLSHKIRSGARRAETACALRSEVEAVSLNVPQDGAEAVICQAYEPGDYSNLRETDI
T1 sequence (P43140 whole entry): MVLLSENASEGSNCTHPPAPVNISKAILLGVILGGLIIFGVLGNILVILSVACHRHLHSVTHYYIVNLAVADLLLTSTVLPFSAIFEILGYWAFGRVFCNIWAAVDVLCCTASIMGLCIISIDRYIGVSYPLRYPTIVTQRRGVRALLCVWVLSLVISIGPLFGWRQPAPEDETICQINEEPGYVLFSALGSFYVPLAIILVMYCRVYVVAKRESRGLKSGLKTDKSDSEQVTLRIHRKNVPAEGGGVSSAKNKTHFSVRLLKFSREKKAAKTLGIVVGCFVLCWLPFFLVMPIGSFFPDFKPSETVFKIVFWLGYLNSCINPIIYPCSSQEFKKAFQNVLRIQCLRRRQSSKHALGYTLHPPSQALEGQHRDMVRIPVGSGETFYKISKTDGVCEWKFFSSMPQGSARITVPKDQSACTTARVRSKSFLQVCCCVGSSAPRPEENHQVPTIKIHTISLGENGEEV
How it was run: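 Rat frontal cortex membranes (1/80 wt/vol), no preincubation, in 50 mM Tris pH 7.6 with 4 mM CaCl2 and 0.1% ascorbic acid. Ligand 0.2 nM [3H]prazosin, with phentolamine for nonspecific binding. Incubation 60 min at 25 °C, then filtration. IC50 obtained by regression and converted to pKi with radioligand Kd from saturation experiments.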

[10] = target: D(2) dopamine receptor (Rattus norvegicus, UniProt P61169); experiment: In vitro binding affinity towards Dopamine receptor D2 in rat striatum was determined using [3H]-spiperone as radioligand; type: tissue-based
Sequence of D(2) dopamine receptor (P61169 whole entry): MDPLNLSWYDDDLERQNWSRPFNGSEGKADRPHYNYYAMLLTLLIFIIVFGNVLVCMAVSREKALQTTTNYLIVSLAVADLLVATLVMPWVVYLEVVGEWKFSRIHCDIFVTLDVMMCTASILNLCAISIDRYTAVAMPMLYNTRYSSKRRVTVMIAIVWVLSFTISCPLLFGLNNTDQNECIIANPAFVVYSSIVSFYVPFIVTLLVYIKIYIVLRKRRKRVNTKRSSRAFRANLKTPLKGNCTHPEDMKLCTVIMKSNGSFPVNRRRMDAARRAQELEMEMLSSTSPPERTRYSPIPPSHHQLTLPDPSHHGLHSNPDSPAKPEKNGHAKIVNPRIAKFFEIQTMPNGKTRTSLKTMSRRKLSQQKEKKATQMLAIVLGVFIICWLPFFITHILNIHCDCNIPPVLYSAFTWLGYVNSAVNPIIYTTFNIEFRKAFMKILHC
How it was run: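 Rat striatal membranes (1/300 wt/vol), no preincubation, in 50 mM Tris pH 7.4 with CaCl2, ascorbic acid, 5 mM KCl, 1 mM MgCl2 and 120 mM NaCl. Ligand 0.2 nM [3H]spiperone, with 100 nM ketanserin masking 5-HT2A sites; raclopride defined nonspecific binding. Incubation 30 min at 37 °C, then filtration. pKi derived from regression-based IC50.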

[11] = target: D(2) dopamine receptor (Rattus norvegicus) (UniProt P61169)
Sequence of D(2) dopamine receptor (Rattus norvegicus) (P61169 whole entry): as above

[12] = target: T2, 5-hydroxytryptamine receptor 1A (Rattus norvegicus, UniProt P19327); experiment: Binding affinity at 5-hydroxytryptamine 1A receptor
T2 sequence (P19327 whole entry): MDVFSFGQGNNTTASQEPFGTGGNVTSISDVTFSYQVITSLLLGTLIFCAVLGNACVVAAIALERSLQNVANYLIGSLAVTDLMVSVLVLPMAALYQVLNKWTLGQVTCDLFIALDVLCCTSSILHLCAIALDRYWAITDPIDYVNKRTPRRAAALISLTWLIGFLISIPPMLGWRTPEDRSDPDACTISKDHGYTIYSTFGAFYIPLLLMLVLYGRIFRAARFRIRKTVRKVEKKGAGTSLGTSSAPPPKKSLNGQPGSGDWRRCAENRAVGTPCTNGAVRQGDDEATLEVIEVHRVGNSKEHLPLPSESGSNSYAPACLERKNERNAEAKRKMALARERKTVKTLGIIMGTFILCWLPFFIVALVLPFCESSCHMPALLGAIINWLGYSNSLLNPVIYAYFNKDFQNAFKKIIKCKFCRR
How it was run: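 Rat hippocampal membranes (1/100 wt/vol) in 50 mM Tris pH 7.7 with 4 mM CaCl2, 0.1% ascorbic acid and pargyline. Membranes were spun at 25000g, preincubated 30 min at 37 °C and respun, then incubated with 0.4 nM [3H]-8-OH-DPAT for 30 min at 25 °C. 5-HT defined nonspecific binding, and samples were filtered on PEI-soaked GF/B. IC50 came from regression; pKi = −log[IC50/(1+[L]/Kd)].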

[13] = target: D(2) dopamine receptor (Rattus norvegicus) (UniProt P61169); experiment: Inhibitory activity against methyl-phenidate-induced gnawing at dopamine receptor D2 in rat
How it was run: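 Male Wistar rats (200-220 g) received the test drug sc in water (1.0 mL/kg), then methylphenidate 40.0 mg/kg ip 30 min later. Observation began 30 min after that. Gnawing bouts were counted in 10 s per minute (maximum 10) by a blinded observer.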

Sequence of 5-hydroxytryptamine receptor 1B (P28564 whole entry): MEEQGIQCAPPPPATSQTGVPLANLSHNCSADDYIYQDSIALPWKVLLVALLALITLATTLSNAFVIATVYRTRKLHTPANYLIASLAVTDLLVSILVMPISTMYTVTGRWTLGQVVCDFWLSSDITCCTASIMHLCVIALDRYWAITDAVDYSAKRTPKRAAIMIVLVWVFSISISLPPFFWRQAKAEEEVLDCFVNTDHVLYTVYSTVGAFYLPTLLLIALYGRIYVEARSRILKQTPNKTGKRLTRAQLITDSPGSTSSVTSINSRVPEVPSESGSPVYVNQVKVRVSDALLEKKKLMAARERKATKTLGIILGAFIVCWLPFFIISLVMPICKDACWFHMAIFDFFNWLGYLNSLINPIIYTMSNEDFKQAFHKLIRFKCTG

Structure (SMILES)	Ki [1] [nM]	ED50 [2] [mg/kg]	minimal effective dose [3] [mg/kg]	minimal effective dose [4] [mg/kg]	Max effect [5] [%]	Max effect [6] [%]	Ratio [7]	Ki ratio [8]	Log Ki [9]	Ki [10] [nM]	ID50 [11] [mg/kg]	Ki [12] [nM]	ID50 [13] [mg/kg]
c1ccc2c(c1)CC(N1CCN(c3cccc4c3OCCO4)CC1)C2	1780	1.4	20	0.63	46	95	31.7	81	-6.84	347	> 40	–	–
c1ccc2c(c1)CCC2CCN1CCN(c2cccc3c2OCCO3)CC1 (stereo not given)	–	1.29	> 40	0.63	19	94	> 63.5	–	–	–	–	1.58	> 40
c1ccc2c(c1)CC2CCCN1CCN(c2cccc3ccoc23)CC1 (stereo not given)	1410	2.5	10	2.5	46	47	4	–	–	–	–	2.82	40
c1ccc2c(c1)CC2CCN1CCN(c2cccc3c2OCCO3)CC1 (stereo not given)	–	0.65	40	1.25	32	76	32	35.4	-7.66	49	> 40	0.589	–
c1ccc2c(c1)CCCCC2CCN1CCN(c2cccc3c2OCCO3)CC1 (stereo not given)	776	4.26	> 10	5	9	96	> 2	–	–	–	> 10	6.61	–
COc1ccccc1N1CCN(CCN2C(=O)CC3(CCCC3)CC2=O)CC1 [BMY-7378]	> 10000	1.6	2.5	1.25	53	64	–	–	–	17.4	0.65	–	–
COc1ccccc1N1CCN(C[C@@H](C(=O)NC(C)(C)C)c2ccccc2)CC1	> 10000	2.45	40	2.5	50	73	16	35.6	-5.94	389	> 40	–	–
c1ccc2c(c1)CC2CN1CCN(c2cccc3c2OCCO3)CC1 (stereo not given)	214	0.67	10	0.63	100	85	15.8	–	–	–	> 40	1.78	–
COc1ccc2c(c1)C(CCN1CCN(c3cccc4c3OCCO4)CC1)C2 (stereo not given)	316	0.48	10	0.63	35	95	15.8	–	–	–	> 40	1.26	–
